# Compound activity (PubChem)
# ADAM17 inh = ADAM17 inhibition, QFRET primary screen | P78536 | recombinant ADAM17, EDANS/DABCYL FRET peptide cleavage | inhibition, % at 6.95 µM | 370,000 tested, 0.83% active | AID 720648;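 active = inhibition above the mean of compounds lying between control limits plus 3 SD, set per campaign, cut at about 8.5% in these data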;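 also: 0% = DMSO-only wells as the low control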
# Tn7 DDE FP = inhibitors of Tn7 peptide binding to human fibrin DD(E); P02675; FP displacement of FITC-Tn7 peptide from fibrin DD(E); 0% = median of compound wells per plate; inhibition, % at 8.3 µM; 370,000 tested, 0.13% active; AID 720508;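 active = inhibition above the mean of compounds falling within the control limits plus 3 SD of them, cut at about 14% in these data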;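 also: 0% = plate median of compound wells and 100% = 10 µM Aha-Tn7 peptide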
#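 system = human fibrin DD(E) protein | quantity = DD(E) 2 µM final | medium = Tris/NaCl/CaCl2 buffer, pH 7.8 | also added = labelled Tn7 tracer, 0.1 µM | compound dosing = single point at 8.3 µM | timing = compound with protein 10 min, then 3 h after probe, room temperature | signal = FP measurement | benchmarks = Aha-Tn7 high control | repeats = one replicate per compound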
# PLCb3 inh = blocks human PLC-beta3 enzyme activity | inhibition, % at 12.2 µM | Q01970 | Purified PLC-beta3, fluorogenic substrate, fluorescence | 370,000 tested, 0.18% active;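 also: 0% = median of compound wells on plate and 100% = full blocker control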
# PLCg1 inh = inhibitors of human phospholipase C gamma1; 370,000 tested, 0.84% active; inhibition, % at 12.2 µM; purified PLC-gamma1, fluorogenic substrate, fluorescence; P19174; in the data active = inhibition above about 9.5%
# Target sequence (P19174 whole entry, looked up): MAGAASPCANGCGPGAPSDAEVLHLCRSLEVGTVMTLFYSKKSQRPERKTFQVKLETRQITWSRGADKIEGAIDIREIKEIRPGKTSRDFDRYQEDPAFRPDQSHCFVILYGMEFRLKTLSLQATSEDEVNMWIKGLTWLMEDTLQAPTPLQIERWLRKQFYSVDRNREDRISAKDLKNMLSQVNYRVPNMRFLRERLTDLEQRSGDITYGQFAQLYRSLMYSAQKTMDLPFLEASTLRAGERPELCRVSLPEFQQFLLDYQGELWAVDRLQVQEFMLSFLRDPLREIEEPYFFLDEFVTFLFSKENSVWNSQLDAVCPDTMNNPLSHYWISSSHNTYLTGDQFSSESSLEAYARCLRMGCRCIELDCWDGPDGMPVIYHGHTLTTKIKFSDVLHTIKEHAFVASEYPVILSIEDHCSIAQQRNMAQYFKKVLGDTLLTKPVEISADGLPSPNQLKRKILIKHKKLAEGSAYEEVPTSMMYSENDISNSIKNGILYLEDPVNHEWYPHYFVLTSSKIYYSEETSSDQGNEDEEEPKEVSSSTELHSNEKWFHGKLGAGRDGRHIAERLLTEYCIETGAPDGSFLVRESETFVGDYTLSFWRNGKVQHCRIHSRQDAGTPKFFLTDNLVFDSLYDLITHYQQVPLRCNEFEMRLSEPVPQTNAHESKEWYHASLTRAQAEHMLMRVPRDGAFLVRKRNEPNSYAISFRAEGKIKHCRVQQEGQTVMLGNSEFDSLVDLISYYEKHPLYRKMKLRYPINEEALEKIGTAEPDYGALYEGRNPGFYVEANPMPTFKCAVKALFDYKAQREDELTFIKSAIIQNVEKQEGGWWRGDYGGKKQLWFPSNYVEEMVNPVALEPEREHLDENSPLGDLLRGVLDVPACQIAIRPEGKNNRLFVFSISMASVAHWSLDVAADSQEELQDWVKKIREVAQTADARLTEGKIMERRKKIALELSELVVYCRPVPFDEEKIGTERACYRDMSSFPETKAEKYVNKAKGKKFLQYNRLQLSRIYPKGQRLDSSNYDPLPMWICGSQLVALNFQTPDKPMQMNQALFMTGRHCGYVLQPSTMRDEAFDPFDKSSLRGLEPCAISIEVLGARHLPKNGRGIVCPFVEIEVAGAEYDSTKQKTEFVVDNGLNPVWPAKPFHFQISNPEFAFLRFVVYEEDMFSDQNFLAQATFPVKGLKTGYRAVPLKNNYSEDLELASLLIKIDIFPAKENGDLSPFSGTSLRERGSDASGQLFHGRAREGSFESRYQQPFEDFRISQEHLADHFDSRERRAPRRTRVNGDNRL
# ADAM10 inh = inhibits human ADAM10 | O14672 | recombinant ADAM10, EDANS/DABCYL FRET peptide cleavage, 3 h | inhibition, % at 7 µM | 370,000 tested, 0.62% active | AID 720582;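 active = inhibition above a per-campaign cutoff equal to the mean of compounds falling between control-based bounds plus 3 SD, cut at about 20% in these data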;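 also: 0% = DMSO wells while the 100% control is not disclosed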
# Tn6 DDE FP = disrupts Tn6 cyclic peptide binding to fibrin D-Dimer-E complex | P02675 | Fibrin DD(E) TRITC-Tn6 fluorescence polarization displacement | inhibition, % at 8.3 µM | 370,000 tested, 0.21% active | AID 720509;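 active = inhibition above a per-campaign cutoff: mean of compounds within control limits plus 3 SD, cut at about 15% in these data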;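 also: 0% = median of all compound wells on the plate and 100% = blocking peptide control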
# PLCg1 ctr = inhibits human PLC-gamma1 in PLC-beta3 counter-screen | 3,300 tested, 3.1% active | shares compounds with PLCg1 inh | purified PLC-gamma1, fluorogenic substrate, fluorescence | inhibition, % at 12.3 µM; in the data active = inhibition above about 9.5%
# PLCbeta3 conf = human PLC-beta3 inhibition, confirmation; shares compounds with PLCg1 inh; purified PLC-beta3, fluorogenic substrate fluorescence; inhibition, % at 12.3 µM; 3,300 tested, 1% active; AID 743261
# * hit, by the source's call; nt = no result shown. Most compounds without a hit are left out; they make up all but 2.3% or so of the library. Rule as the data show it, unless noted: active = inhibition above about 11%; inactive = the rest.
SMILES,ADAM17 inh,Tn7 DDE FP,PLCb3 inh,PLCg1 inh,ADAM10 inh,Tn6 DDE FP,PLCg1 ctr,PLCbeta3 conf
CCOc1ccc(C(=O)Nc2ccc3c(c2)OCCO3)cc1[N+](=O)[O-],3.2,0.0,3.8,10.5*,9.1,4.7,-1.5,0.2
CC(C)NC(=O)C1(C)Cc2c(-c3ccc(C(N)=O)cc3)ccnc2O1 (centres undefined),-5.7,-9.7,12.4*,1.4,-16.9,-8.3,-6.5,-1.6
O=C(N[C@@H](Cc1c[nH]c2ccccc12)C(=O)O)c1ccc(Cl)cc1,2.6,-7.3,-3.7,6.1,-4.4,5.0,nt,nt
CN(C)S(=O)(=O)c1cccc(C(=O)N/N=C\c2cccc(C#N)c2)c1,-2.1,-1.9,-1.0,-1.7,-6.2,-5.5,nt,nt
COC(=O)[C@]12C[C@H](CC(=O)NCc3cccs3)C(=O)N(Cc3ccco3)C1=C[C@H](C(C)(C)C)O[C@@H]2C,0.2,3.9,-1.6,0.3,-3.8,1.1,nt,nt
O=C(CCCN=C1NS(=O)(=O)c2ccccc21)Nc1ccc(Cl)cc1,2.5,-8.4,-2.8,8.1,-3.5,-5.9,nt,nt
Cc1[nH]n(-c2ccccc2)c(=O)c1C(c1ccc(O)c([N+](=O)[O-])c1)c1c(C)[nH]n(-c2ccccc2)c1=O,-0.1,-4.3,9.6,22.2*,5.4,1.9,-3.0,-1.5
COc1cc(O)c([C@@H](CC(=O)N2CC(C)CC(C)C2)c2ccc3c(c2)OCO3)c(OC)c1 (some centres undefined),3.5,1.8,3.2,-0.2,10.5,-1.5,nt,nt
COc1cc(OC)cc(-c2nnc(SCc3c(F)cccc3Cl)o2)c1,-2.7,3.5,-2.5,-0.5,1.3,-4.8,nt,nt
CNC(=O)COC(=O)c1ccc([N+](=O)[O-])cc1Cl,-6.2,-3.9,-3.1,3.4,-0.9,2.1,nt,nt
CC(C)[C@H](NC(=O)[C@@H]1CCCN1)C(=O)N1CCC2CCN(S(=O)(=O)c3ccccc3)CC21 (some centres undefined),-1.3,-6.3,3.1,-1.0,-5.5,-0.8,nt,nt
C[C@H](NC(=O)[C@@H]1CSC2c3ccccc3C(=O)N21)C(=O)NCCc1ccc(F)cc1 (some centres undefined),-1.4,0.8,-11.2,12.4*,5.7,-7.1,-8.5,-7.2
CCOC(=O)CSc1nc2ccccc2c(=O)n1CC1CCC(C(=O)NCc2ccco2)CC1 (centres undefined),-6.3,-8.2,4.1,10.0*,-18.4,-5.5,-2.2,-3.8
Cc1cc(C)nc(Nc2nc3ccccc3[nH]2)n1,6.2,1.2,9.5,13.5*,10.7,-2.9,-5.9,-2.1
Cc1ccc(C)c(NC(=O)C(Sc2nc3ccc(C)cc3[nH]2)c2ccccc2)c1 (centres undefined),0.9,3.4,4.5,-1.4,0.5,-0.1,nt,nt
CCN(CCNCC(O)COc1ccccc1C(C)C)c1cccc(C)c1 (centres undefined),-0.5,4.1,-1.1,16.9*,10.0,-1.9,1.3,1.9
O=C(CCN1C(=O)/C(=C\c2ccco2)SC1=S)Nc1ccc(C(=O)O)c(O)c1,-3.7,2.3,-6.7,37.4*,0.1,-2.8,13.7*,-25.0
C[C@@H]1ON(C)[C@H]2C[C@H]3c4[nH]c5c(-c6ccc7c(c6)OCO7)cccc5c4CCN3C[C@@H]12,-2.4,-6.7,-8.5,-10.6,-13.3,-1.1,nt,nt
COc1ccc(-c2ccc(NS(=O)(=O)c3cccc([N+](=O)[O-])c3)cc2)nn1,2.2,-2.5,-1.8,13.1*,9.5,3.9,-3.3,-0.5
COC(=O)[C@H](Cc1ccccc1)N1Cc2ccccc2Oc2cc(Br)ccc2S1(=O)=O,7.8,10.5,-0.2,6.4,14.9,-2.9,nt,nt
COc1ccc(S(=O)(=O)Nc2cc(Cl)ccc2OC)cc1,3.0,2.9,-0.7,1.0,8.6,0.0,nt,nt
COc1ccc(C(=O)Nc2ccc3c(c2)nc(CN2CCCC2)n3C)cc1,-5.0,7.7,-19.3,-10.3,2.4,4.2,nt,nt
CCOC(=O)c1c(-c2ccccc2)oc2ccc(O)cc12,-7.1,1.5,-83.5,-60.0,-11.8,-2.4,nt,nt
COCOc1cccc(CN2CCC2(C)C(=O)Nc2ccc(C)cc2)c1 (centres undefined),7.9,-5.6,0.3,12.9*,11.4,7.2,-7.1,-5.3
NC(=O)NOCc1ccc(Cl)cc1Cl,-0.5,-0.2,2.8,12.9*,-9.3,-5.7,-6.6,-3.9
SMILES,ADAM17 inh,Tn7 DDE FP,PLCb3 inh,PLCg1 inh,ADAM10 inh,Tn6 DDE FP,PLCg1 ctr,PLCbeta3 conf
C#CNC(=O)C1(CC=C)CCNCC1,5.2,-3.6,12.5*,4.2,-2.1,1.2,-5.1,-1.7
CCCCCC(=O)Nc1ccc(Cl)cn1,0.0,0.7,4.0,4.8,5.8,-4.1,nt,nt
COC(=O)[C@]12C[C@H](CC(=O)NCC34CC5CC(CC(C5)C3)C4)C(=O)N(Cc3ccco3)C1=C[C@H](C(C)(C)C)O[C@@H]2C,4.1,-2.6,2.4,1.4,15.1,2.8,nt,nt
CC(C)(C)C1CCC(=O)N(CCC#N)CC1 (centres undefined),5.8,-4.3,6.7,10.8*,2.5,-8.4,-3.9,-0.2
COc1ccc(NC(=S)NC(NC(=O)c2ccccc2Cl)C(Cl)(Cl)Cl)c([N+](=O)[O-])c1 (centres undefined),3.3,-4.2,-0.1,5.4,2.8,4.6,nt,nt
CCCCCC(=O)NC(=S)Nc1ccc(Cl)cn1,7.0,-7.0,1.2,10.3*,15.3,-0.7,-5.4,-5.5
COc1ccc(OC)c(NC(=O)CC2SC(=Nc3ccc(F)cc3)N(CCC3=CCCCC3)C2=O)c1 (centres undefined),6.4,-2.7,4.2,11.0*,10.9,2.3,1.2,-3.9
COCCC(=O)N1CCC(Oc2ccc(C(=O)N3CCCC(OC)C3)cc2)CC1 (centres undefined),-3.7,4.8,11.6*,3.8,4.8,-4.3,-1.3,-6.8
CCCCc1c(O)nc2ccccn2c1=O,-6.4,-5.0,-41.8,-38.1,-24.4,-4.5,nt,nt
O=C1CCN(Cc2ccccc2)CCN1[C@H](CO)c1ccccc1,-2.3,-0.9,2.0,1.6,5.4,-2.7,nt,nt
Cc1cc(C)cc(N(CCC#N)C(=O)CSc2nc3ccccc3c(=O)[nH]2)c1,-1.8,-2.7,-2.9,9.8*,-17.7,-3.2,-2.8,-0.5
COc1ccccc1NC(=O)COc1ccc(C(=O)OCC(=O)NC(C)(C)C)cc1OC,5.7,-5.7,0.5,12.6*,5.7,-3.8,-4.2,-3.3
S=C(NCCCc1cnc[nH]1)NCCCN(Cc1ccc(Cl)cc1)c1ccc(Br)cn1,6.8,-3.1,8.8,10.8*,10.0,8.2,4.1,3.0
O=C1c2ccccc2C(=O)c2c(NCc3cccnc3)cccc21,-2.4,0.6,-3.9,-2.6,-2.8,6.1,nt,nt
